Key:
HT-29 = assay: Growth inhibition of human HT-29 cells after 72 hrs by MTT assay; assay type: functional; details: HT-29, 72 h
How it was run: (§1)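 Cells kept in DMEM with 10% FBS, glutamine, penicillin/streptomycin at 37 °C, 5% CO2; plated in duplicate at 2500–4000 cells/well, dosed 24 h later during log growth. After 72 h drug exposure, MTT read at 540 nm. […] Assays in triplicate, standard error reported.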

[1] = Growth inhibition of human U87 cells after 72 hrs by MTT assay; assay type: functional, U-87MG ATCC; details: U-87 MG; how it was run: as §1
MCF7 = assay: Growth inhibition of human MCF7 cells after 72 hrs by MTT assay; assay type: functional; details: MCF7, 72 h; how it was run: as §1
A2780 = assay: Growth inhibition of human A2780 cells after 72 hrs by MTT assay; assay type: functional; details: A2780, 72 h; how it was run: as §1
[2] = Growth inhibition of human H460 cells after 72 hrs by MTT assay; assay type: functional; details: NCI-H460, 72 h; how it was run: as §1
A-431 = assay: Growth inhibition of human A431 cells after 72 hrs by MTT assay; assay type: functional; details: A-431, 72 h; how it was run: as §1
DU-145 = assay: Growth inhibition of human DU145 cells after 72 hrs by MTT assay; assay type: functional; details: DU-145, 72 h; how it was run: as §1
[3] = Growth inhibition of human BE(2)-C cells after 72 hrs by MTT assay; assay type: functional; how it was run: as §1
[4] = Growth inhibition of human SJ-G2 cells after 72 hrs by MTT assay; assay type: functional; details: SJ-G2, 72 h; how it was run: as §1
[5] = Growth inhibition of human MIA cells after 72 hrs by MTT assay; assay type: functional; how it was run: as §1
[6] = Growth inhibition of mouse SMA cells after 72 hrs by MTT assay; assay type: functional; how it was run: as §1

Row | SMILES | GI50 (HT-29) [µM] | GI50 [1] [µM] | GI50 (MCF7) [µM] | GI50 (A2780) [µM] | GI50 [2] [µM] | GI50 (A-431) [µM] | GI50 (DU-145) [µM] | GI50 [3] [µM] | GI50 [4] [µM] | GI50 [5] [µM] | GI50 [6] [µM]
1 | Cc1cc2c(c3oc(=O)c(CCCCl)cc13)C(=O)c1c(OC(C)C)cccc1C2=O | 15 | 16 | 19 | 21 | 19 | 17 | 20 | 33 | 15 | 20 | 19
2 | CCc1cc(=O)c2c(C)cc3c(c2o1)C(=O)c1c(OC(C)C)cccc1C3=O | 4.8 | 8.7 | 4.3 | 5.8 | 6.9 | 5.7 | 1.9 | 2.2 | 16 | 3.4 | 3.9
3 | CC(=O)c1cc2c(C)cc3c(c2o1)C(=O)c1c(OC(C)C)cccc1C3=O | 9.7 | 8.4 | 3.5 | 5 | 17 | 5.8 | 1.9 | 4.6 | 2.2 | 9.7 | 2.3
4 | CC(=O)c1cc2c(C)cc3c(c2o1)C(=O)c1c(O)cccc1C3=O | 4.7 | 5.5 | 2.1 | 2 | 9.6 | 4.8 | 2 | 2.9 | 1.8 | 9.5 | 1.5
5 | Cc1cc2c(c3oc(=O)c(C(C)(C)C)cc13)C(=O)c1c(OC(C)C)cccc1C2=O | 13 | 17 | 14 | 12 | 20 | 17 | 29 | 33 | 12 | 12 | 12
6 | Cc1cc2c(c3oc(=O)c([Si](C)(C)C)cc13)C(=O)c1c(OC(C)C)cccc1C2=O | 11 | 19 | 13 | 13 | 21 | 19 | 27 | 28 | 14 | 11 | 11
7 | Cc1cc2c(c3oc(CCCCl)cc13)C(=O)c1c(OC(C)C)cccc1C2=O | 18 | 18 | 13 | 11 | 27 | 23 | 25 | 43 | 25 | 34 | 22
8 | Cc1cc2c(c3oc(CCCCl)cc13)C(=O)c1c(O)cccc1C2=O | 1.9 | 0.97 | 0.66 | 0.45 | 1.9 | 0.59 | 0.44 | 0.38 | 37 | 0.55 | 0.69
9 | CCC(C)(O)c1cc2c(C)cc3c(c2oc1=O)C(=O)c1c(OC(C)C)cccc1C3=O (stereo unspecified) | 11 | 25 | 16 | 19 | 16 | 15 | 26 | 22 | 9 | 14 | 23
10 | Cc1cc2c(c3oc(=O)cc(CCCCl)c13)C(=O)c1c(OC(C)C)cccc1C2=O | 24 | 12 | 8.8 | 12 | 25 | 12 | 24 | 27 | 27 | 17 | 16
11 | CCCc1cc(=O)c2c(C)cc3c(c2o1)C(=O)c1c(OC)cccc1C3=O | 5.5 | 6.4 | 6.4 | 6.4 | 5.3 | 6.6 | 5.3 | 6.1 | 5.3 | 7.1 | 6
12 | CCc1cc(=O)c2c(C)cc3c(c2o1)C(=O)c1c(OC)cccc1C3=O | 4.5 | 14 | 4.1 | 5.3 | 4.8 | 5.7 | 4.8 | 4.1 | 4.3 | 5.4 | 6.5
13 | Cc1cc2c(c3oc(CCCC#N)cc13)C(=O)c1c(OC(C)C)cccc1C2=O | 11 | 6.1 | 5.9 | 6.4 | 9.4 | 9.8 | 7.7 | 23 | 8.4 | 10 | 10
14 | Cc1cc2c(c3oc(CCC(F)(F)F)cc(=O)c13)C(=O)c1c(O)cccc1C2=O | 0.94 | 2.9 | 0.28 | 0.34 | 0.87 | 0.51 | 0.29 | 0.2 | 0.49 | 0.28 | 0.48
15 | Cc1cc2c(c3oc(C(=O)c4ccccc4)cc13)C(=O)c1c(OC(C)C)cccc1C2=O | 1.4 | 2.3 | 1.1 | 2.1 | 2.9 | 1.77 | 0.95 | 0.83 | 36 | 1.7 | 2.2
16 | CCC(C)(OCc1ccccc1)c1cc2c(C)cc3c(c2oc1=O)C(=O)c1c(O)cccc1C3=O (stereo unspecified) | 5.6 | 14 | 5.3 | 7 | 5.1 | 4 | 8.8 | 6.7 | 3.9 | 3.9 | 6.1
17 | CCCCCC(=O)c1cc2c(C)cc3c(c2o1)C(=O)c1c(OC(C)C)cccc1C3=O | 0.88 | 4.2 | 2 | 2.3 | 6.8 | 1.4 | 0.85 | 0.75 | 4.2 | 1.1 | 1.8
18 | Cc1cc2c(c3oc(C(C)O)cc13)C(=O)c1c(O)cccc1C2=O (stereo unspecified) | 13 | 20 | 21 | 7.3 | 17 | 9 | 28 | 19 | 17 | 15 | 12
19 | Cc1cc2c(c3oc(C(C)O)cc13)C(=O)c1c(OC(C)C)cccc1C2=O (stereo unspecified) | 24 | 35 | 24 | 16 | 17 | 19 | 28 | 20 | 14 | 19 | 29
20 | Cc1cc2c(c3oc(CCCC#N)cc13)C(=O)c1c(O)cccc1C2=O | 1.9 | 11 | 4.7 | 6.5 | 15 | 13 | 0.46 | 0.99 | 32 | 2.6 | 5.4
21 | CCCCc1cc(=O)oc2c3c(cc(C)c12)C(=O)c1cccc(OC(C)C)c1C3=O | 18 | 14 | 15 | 9.5 | 19 | 20 | 11 | 13 | 13 | 13 | 12

Source: ChEMBL document CHEMBL3596100, “The synthesis and biological activity of novel anthracenone-pyranones and anthracenone-furans” (Bioorg Med Chem, 2015)
